# Compounds with a hit are over-represented: about 9.6% of the library has one in this group of screens.
# Ba/F3 V617F tox – lowers viability of Ba/F3 cells expressing EpoR and JAK2V617F; ATP luminescence; inhibition, % at 5.6 µM; 1.1% of 220,000 active;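 active = inhibition above the campaign mean plus 3 SD over all tested compounds, cut at about 24% in these data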;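 note: cytokine-independent growth of Ba/F3 cells driven by EpoR plus mutant JAK2; 0% = DMSO-treated cells and 100% = JAK inhibitor I control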
# bCat nuc transl – beta-catenin nuclear translocation modulation. AID 1665. nuclear translocation activity, % at 5 µM. 0.3% of 190,000 active. HeLa beta-catenin nuclear translocation, immunofluorescence imaging;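 active = nuclear translocation activity above 50% at 5 µM, with a well cell count of 50 or more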;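 note: per-cell ratio of nuclear to cytoplasmic median beta-catenin stain intensity; plate controls were DMSO negative control for no effect and GSK-3 inhibitor IX positive control for full effect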
#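 Signal – beta-catenin immunofluorescence imaging with DAPI · Test system – human HeLa cell line · Dosing – 5 µM primary single dose, 0.1% DMSO, 0.02–20 µM confirmation series · Measure – % activation, nuclear-to-cytoplasmic median beta-catenin signal ratio per cell · Incubation – 24 h compound exposure at 37°C, 5% CO2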
# BaF3 parental – parental Ba/F3 viability inhibition as JAK2V617F counter-screen. CellTiter-Glo ATP luminescence. inhibition, % at 5.6 µM. 1.1% of 220,000 active;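 active = inhibition above a per-campaign cutoff, the mean inhibition of all tested compounds plus 3 SD, cut at about 27% in these data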;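 note: 0% = DMSO wells and 100% = JAK Inhibitor I control wells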
# APP transl inh – APP translation inhibition | AID 1285 | inhibition, % at 2 µM | SH-SY5Y APP 5'UTR-luciferase reporter, luminescence | 0.82% of 190,000 active;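 active = inhibition above a set limit, derived from the sample mean plus 3 SD, cut at about 45% in these data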
# MT stabilize HCS – microtubule stabilization, imaging screen. HeLa tubulin immunostaining HCS, 24 h; share of cells brighter than vehicle mean+2SD. % tubulin-high responders, % at 10 µM. 0.83% of 200,000 active. AID 2205;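 active = plate Z-score above 3 for both tubulin-high and condensed-nucleus cell shares, with cell loss under 80%, at 10 µM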;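 note: anti alpha tubulin signal scored within the nucleus-defined area of each cell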
# Lmaj promast – Leishmania major promastigote growth inhibition. 9% of 200,000 active. inhibition, % at 10 µM. Leishmania major promastigotes, resazurin fluorescence viability; in the data active = inhibition above about 50%;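 note: promastigotes grown with compound for 44 hours at 28 °C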
# The depositor's hits bear a star; · = not tested or not shown.
SMILES,Ba/F3 V617F tox,bCat nuc transl,BaF3 parental,APP transl inh,MT stabilize HCS,Lmaj promast
COc1ccccc1NC(=S)N(Cc1ccco1)Cc1cc2cc(C)ccc2[nH]c1=O,4,0,8,-4,33*,23
CCn1cc(Br)c(C(=O)NC(=S)Nc2ccc(C(=O)OC)cc2)n1,1,·,3,-3,3,-5
CCOc1ccccc1NC(=O)CCN(c1ccc(C)cc1)S(=O)(=O)c1ccccc1,-2,0,2,4,3,81*
CCCN1CCN(C(=S)Nc2ccc(SC(F)F)cc2)CC1,2,1,12,-16,3,90*
Cc1nnc(N/N=C/c2cc([N+](=O)[O-])c(N3CCC(C)CC3)cc2N2CCC(C)CC2)n1N,2,4,5,6,1,100*
O=C(Nc1ccc(OCC(=O)N2CCC(Cc3ccccc3)CC2)cc1)c1ccco1,-3,·,3,-8,3,51*
S=C(Nc1ccc(Cl)cc1)N(CCCN1CCOCC1)Cc1cccs1,17,0,16,10,4,-9
COc1ccc(S(=O)(=O)N[C@@H](C)C(=O)OCC(=O)Nc2cc3oc4ccccc4c3cc2OC)cc1,-1,0,1,-57,2,34
O=C(COC(=O)[C@H](Cc1ccccc1)NC(=O)c1ccco1)NCc1ccccc1,-4,-3,0,·,2,1
O=[N+]([O-])c1ccc(NCc2ccccc2)nc1,32*,1,75*,-14,1,-8
COc1ccc(-c2csc(-c3[nH]cnc3N)n2)cc1,3,0,9,15,5,96*
O=C(N/N=C/c1cccc(O)c1)c1csc2ccccc12,1,-1,5,-14,3,69*
Nc1nc(Nc2ccccc2)sc1C(=O)c1ccccc1,-3,0,-8,·,·,·
O=[N+]([O-])c1ccc(Cc2nnc(-c3ccccc3Cl)o2)cc1,-2,0,4,-166,4,17
Cc1ccc(S(=O)(=O)N2Cc3ccccc3CC2C(=O)Nc2ccc3c(c2)OCO3)cc1 (stereo not drawn),-2,-2,3,-16,1,100*
Cc1cc(C)c2nc(NNC(=O)c3ccc(S(=O)(=O)N4CCc5ccccc5C4)cc3)sc2c1,-1,-2,5,28,10,99*
COc1cc2c(C(=O)N3CCN(c4cccc(Cl)c4)CC3)cn(CC(C)C)c(=O)c2cc1OC,0,·,5,-6,3,58*
Cc1ccc(C)c(S(=O)(=O)N2CCNCC2)c1,-1,-3,8,-6,5,-10
CCS(=O)(=O)c1ccc(N=Nc2ccc(O)c3ncccc23)c(OC)c1,0,2,8,63*,3,100*
Clc1cccc2c1Sc1ccccc1CC2N1CCNCC1 (stereo not drawn),6,40,8,2,8,100*
Cc1ccc(NC(=O)C2COc3ccccc3O2)nc1 (stereo not drawn),-1,·,4,-110,3,-5
Cc1nc(C(F)(F)F)c(C(=O)N/N=C(\N)c2ccccn2)s1,1,0,8,57*,4,96*
Oc1c(C=Nc2cccc3cccnc23)sc2ccccc12,2,6,4,-20,4,99*
Cc1ccc(-c2cnc(NCc3cc4c(cc3[N+](=O)[O-])OCO4)n2C)cc1C,-4,1,2,-1,3,95*
CCOC(=O)c1cc2c(=O)n3ccccc3nc2n(CCOC)c1=NC(=O)c1ccncc1,8,·,7,9,3,20
SMILES,Ba/F3 V617F tox,bCat nuc transl,BaF3 parental,APP transl inh,MT stabilize HCS,Lmaj promast
CN(C)c1cccc(C(=O)N2CCCC(C(=O)c3cc(F)ccc3F)C2)c1 (stereo not drawn),-1,-1,1,12,2,-5
COc1ccc(N2CCN(S(=O)(=O)c3cc(C)ccc3OC)CC2)cc1,4,-2,9,6,2,49
CCOC(=O)c1c(C)c(C(=O)Nc2cc(F)ccc2F)c(C)n1C,0,38,1,-5,13*,-1
Cc1ccc(C)c(N(CC(=O)NC2CCCC2)C(=O)c2cc3cc4cccc(C)c4nc3s2)c1,-4,·,5,13,2,10
COc1ccc(OC)c(C(=O)CSc2nnc(Cc3cccs3)n2CCc2ccccc2)c1,-3,0,-3,0,3,97*
COc1ccc(-c2cn3cc(Br)cnc3n2)cc1,1,1,4,-100,20*,-2
Cc1ccc2cccc(OCCOCCOc3ccccc3Br)c2n1,1,·,3,-64,5,67*
CC(=O)c1cccc(NC(=O)c2ccc(-c3ccccc3[N+](=O)[O-])o2)c1,2,-1,3,-121,3,75*
O=C(c1ccco1)N1CCN(CCOCCOc2cccc3ccccc23)CC1,-2,·,7,-15,1,90*
Cc1cc(F)ccc1NCc1ccc([N+](=O)[O-])cc1,2,1,8,-13,3,4
COc1ccc2nc(NC(=O)c3cccc(-c4cc5ccccc5oc4=O)c3)sc2c1,1,0,9,-10,7,-8
COc1cc(S(=O)(=O)NCC2CCCO2)ccc1Br (stereo not drawn),0,·,1,4,2,-4
CCn1c(C)[n+](CC(O)COCC2CC=CCC2)c2ccccc21 (stereo not drawn),27*,·,41*,4,1,21
Cc1nn(C(=O)c2ccccc2)c2c1C(=O)CC(C)(C)C2,-1,-1,3,10,2,1
O=C(c1ccc(Cl)c(S(=O)(=O)Nc2ccc(F)cc2)c1)N1CCN(c2ccccn2)CC1,0,-2,2,13,1,18
CCOC(=O)C1(Cc2ccccc2)CCN(Cc2ccc3c(c2)OCCO3)CC1,4,3,7,5,4,92*
CCCCC(=O)Nc1nc2ccc(C(=O)OC)cc2s1,4,1,0,-79,25*,9
NS(=O)(=O)c1cc(C(=O)N=Nc2c(O)[nH]c3ccccc23)ccc1Cl,1,4,-1,·,·,·
O=C1CCN(Cc2nc(-c3ccc(Cl)cc3)no2)CCN1,2,0,4,9,2,-1
Cc1cc(NC(=O)c2c(-c3c(Cl)cccc3Cl)noc2C)n(C)n1,0,0,-5,·,·,·
Cc1nnn(-c2nonc2N)c1C(=O)NNC(=O)c1ccc(Cl)c(Cl)c1,2,-1,8,6,2,5
CCc1cccc(CC)c1NC(=S)N1CCn2cccc2C1c1cccnc1 (stereo not drawn),14,-2,7,-4,4,83*
O=C(Nc1ccc(NC(=O)C23CC4CC(CC(C4)C2)C3)cn1)c1ccco1,-2,1,3,-95,6,2
CN1CCN(S(=O)(=O)c2ccc(Sc3nc4ccccc4[nH]3)c3nsnc23)CC1,-3,-4,2,-1,3,100*
Cc1cc(C(=O)N/N=C/c2sc(N3CCOCC3)nc2-c2ccccc2)c(C)o1,-3,0,2,9,3,52*

# Bioassay records: PubChem, several laboratories
